Legend:
[1] = target: Adrenergic receptor alpha-1 (Rattus norvegicus) (UniProt P15823+P23944+P43140); test: Agonism at alpha-1 adrenergic receptor, determined as the dose required to produce a two fold shift of the cirazoline on diastolic blood pressure.; assay type: functional, tissue-based; conditions: Artery
[2] = target: T1, Adrenergic receptor alpha-1 (Rattus norvegicus, UniProt P15823+P23944+P43140); test: Inhibition of saturable binding of [3H]prazosin to alpha-1 adrenergic receptor in rat cerebral cortical membranes.; assay type: cell membranes, Membrane
T1 sequence (P15823 whole entry): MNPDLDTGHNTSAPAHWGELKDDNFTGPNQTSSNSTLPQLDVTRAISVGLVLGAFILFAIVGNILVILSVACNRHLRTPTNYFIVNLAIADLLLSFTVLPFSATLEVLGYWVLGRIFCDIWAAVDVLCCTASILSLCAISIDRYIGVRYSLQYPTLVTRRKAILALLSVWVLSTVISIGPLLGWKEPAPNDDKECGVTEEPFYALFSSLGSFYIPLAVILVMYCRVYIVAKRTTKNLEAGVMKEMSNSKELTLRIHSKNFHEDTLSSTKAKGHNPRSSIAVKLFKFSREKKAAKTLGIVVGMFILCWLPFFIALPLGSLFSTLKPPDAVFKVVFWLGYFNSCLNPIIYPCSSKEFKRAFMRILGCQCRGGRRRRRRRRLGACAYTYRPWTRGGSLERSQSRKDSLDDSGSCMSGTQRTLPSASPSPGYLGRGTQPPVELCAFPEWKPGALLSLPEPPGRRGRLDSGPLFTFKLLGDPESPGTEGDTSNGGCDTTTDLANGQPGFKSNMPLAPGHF
T1 sequence (P23944 whole entry): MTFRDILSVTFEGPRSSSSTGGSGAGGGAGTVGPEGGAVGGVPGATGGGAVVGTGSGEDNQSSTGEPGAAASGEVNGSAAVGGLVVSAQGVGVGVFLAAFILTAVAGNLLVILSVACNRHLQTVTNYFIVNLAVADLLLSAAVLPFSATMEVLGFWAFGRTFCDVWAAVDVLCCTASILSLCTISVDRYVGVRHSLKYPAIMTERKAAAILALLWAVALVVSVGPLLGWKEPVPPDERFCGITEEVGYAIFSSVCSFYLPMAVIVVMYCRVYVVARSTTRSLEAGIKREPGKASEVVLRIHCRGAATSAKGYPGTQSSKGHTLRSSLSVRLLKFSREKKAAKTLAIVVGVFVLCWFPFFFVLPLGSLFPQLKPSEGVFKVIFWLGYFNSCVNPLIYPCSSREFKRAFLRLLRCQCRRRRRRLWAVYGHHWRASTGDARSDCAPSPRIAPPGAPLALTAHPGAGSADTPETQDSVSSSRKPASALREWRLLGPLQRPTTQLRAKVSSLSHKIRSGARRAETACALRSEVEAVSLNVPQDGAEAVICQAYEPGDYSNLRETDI
T1 sequence (P43140 whole entry): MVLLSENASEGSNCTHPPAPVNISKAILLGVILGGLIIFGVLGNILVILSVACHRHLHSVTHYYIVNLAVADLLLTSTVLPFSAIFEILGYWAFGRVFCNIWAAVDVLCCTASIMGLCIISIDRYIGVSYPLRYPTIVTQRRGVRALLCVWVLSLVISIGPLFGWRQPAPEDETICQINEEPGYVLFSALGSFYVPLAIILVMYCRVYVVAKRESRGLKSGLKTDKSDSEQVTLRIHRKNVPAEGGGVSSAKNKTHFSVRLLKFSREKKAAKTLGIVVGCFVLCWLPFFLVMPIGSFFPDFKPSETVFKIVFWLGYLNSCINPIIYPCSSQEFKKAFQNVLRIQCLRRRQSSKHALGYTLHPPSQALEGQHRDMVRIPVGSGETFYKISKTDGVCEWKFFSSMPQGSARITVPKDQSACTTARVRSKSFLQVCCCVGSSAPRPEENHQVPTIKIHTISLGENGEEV
How it was run: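 Rat cerebral cortical membranes were used as the α1 site source and labelled with [³H]prazosin. Compounds displaced saturable binding. Ki (nM) was defined as the concentration inhibiting saturable binding by 50%.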

Rattus norvegicus = test: In vivo dose required to inhibit vas deferens contraction by 25% after pretreatment with prazosin in pithed rats. (prejunctional); assay type: functional
How it was run: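 Pithed rats pretreated with prazosin (1 mg/kg). Compound given iv in cumulative doses. ED25 is the dose (μg/kg) inhibiting vas deferens contraction by 25%. Separate groups of rats (n = 4-6).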

c1ccc(CN2c3ccccc3CC2C2=NCCN2)cc1 (stereo not drawn)
Postjunctional agonist potency [1]: 0
Ki [2]: 0.0175 µM
ED25 (Rattus norvegicus): 9.5 µg/kg
